Test results taken from ChEMBL document CHEMBL1155254, “Diketoacid-genre HIV-1 integrase inhibitors containing enantiomeric arylamide functionality” (Bioorg Med Chem, 2009).

How the values were obtained:
[1] = target: T1, Human immunodeficiency virus type 1 integrase (Human immunodeficiency virus 1, UniProt Q7ZJM1); assay: Inhibition of HIV1 integrase strand transfer activity expressed in Escherichia coli by PAGE
In short: (§1)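 Recombinant IN expressed in E. coli and purified with 10% glycerol in all buffers. 10 μL reactions held 400 nM IN, 20 nM 5'-end [³²P]-labeled oligonucleotide substrate and inhibitor at various concentrations, with 10% DMSO controls. Buffer was 50 mM MOPS pH 7.2 with 7.5 mM MgCl₂ (final), 30 min at 37 °C. Stopped with EDTA/formamide loading dye.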

[2] = target: T1, Human immunodeficiency virus type 1 integrase; assay: Inhibition of HIV1 integrase 3'-processing activity expressed in Escherichia coli by PAGE; in short: as §1

T1 sequence (Q7ZJM1 whole entry): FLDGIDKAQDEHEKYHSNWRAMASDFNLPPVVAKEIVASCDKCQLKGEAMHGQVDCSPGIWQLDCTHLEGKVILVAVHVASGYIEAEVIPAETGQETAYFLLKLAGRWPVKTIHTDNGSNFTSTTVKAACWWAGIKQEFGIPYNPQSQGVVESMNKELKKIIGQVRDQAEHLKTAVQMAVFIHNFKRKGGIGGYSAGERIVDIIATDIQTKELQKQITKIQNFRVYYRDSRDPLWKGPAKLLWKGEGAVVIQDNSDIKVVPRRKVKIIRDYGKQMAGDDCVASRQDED

| SMILES | IC50 [1] | IC50 [2] |
| --- | --- | --- |
| O=C1c2ccc(O)c(O)c2C(=O)N1Cc1ccccc1 | 0.39 µM |  |
| O=C1c2ccc(O)c(O)c2C(=O)N1[C@H]1CCc2ccccc21 | 1.8 µM | 128 µM |
| C[C@@H](c1cccc2ccccc12)N1Cc2ccc(O)c(O)c2C1=O | 4 µM | > 111 µM |
| O=C1c2ccc(O)c(O)c2C(=O)N1CCc1ccccc1 | 6.8 µM | 157 µM |
| O=C1c2c(ccc(O)c2O)CN1Cc1ccc2ccccc2c1 | 0.8 µM | 24 µM |
| O=C1c2ccc(O)c(O)c2C(=O)N1C1Cc2ccccc2C1 | 4 µM | 37 µM |
| O=C1c2ccc(O)c(O)c2C(=O)N1[C@H]1CCCc2ccccc21 | 10 µM | 111 µM |
| C[C@@H](c1ccc2ccccc2c1)N1Cc2ccc(O)c(O)c2C1=O | 4.6 µM | > 111 µM |
| O=C1c2ccc(O)c(O)c2C(=O)N1Cc1cccc2ccccc12 | 0.72 µM | 150 µM |
| O=C1c2ccc(O)c(O)c2C(=O)N1Cc1ccc2ccccc2c1 | 0.96 µM | 18 µM |
| C[C@H](c1cccc2ccccc12)N1Cc2ccc(O)c(O)c2C1=O | 48.3 µM | > 111 µM |
| O=C1c2ccc(O)c(O)c2C(=O)N1[C@@H]1CCCc2ccccc21 | 81 µM | > 333 µM |
| C[C@H](c1ccc2ccccc2c1)N1Cc2ccc(O)c(O)c2C1=O | 24 µM | > 111 µM |
| O=C1c2ccc(O)c(O)c2C(=O)N1[C@@H]1CCc2ccccc21 | 12 µM | 290 µM |
| O=C1c2c(ccc(O)c2O)CN1C1Cc2ccccc2C1 | 23 µM | > 333 µM |

Now from value to compound:

| IC50 [1] | IC50 [2] | SMILES |
| --- | --- | --- |
| 121 µM | > 333 µM | C[C@H](C1CCCc2ccccc21)N1Cc2ccc(O)c(O)c2C1=O (stereo partly specified) |
| 99 µM | > 333 µM | C[C@H](C1CCc2ccccc21)N1Cc2ccc(O)c(O)c2C1=O (stereo partly specified) |
| 100 µM | > 333 µM | C[C@H](c1ccccc1)N1Cc2ccc(O)c(O)c2C1=O |
| 45 µM | > 333 µM | C[C@@H](c1ccccc1)N1Cc2ccc(O)c(O)c2C1=O |
| 6 µM | > 333 µM | C[C@@H](C1CCc2ccccc21)N1Cc2ccc(O)c(O)c2C1=O (stereo partly specified) |
| 9 µM | > 333 µM | C[C@@H](C1CCCc2ccccc21)N1Cc2ccc(O)c(O)c2C1=O (stereo partly specified) |
